NR2E3 ag-1: inhibitors of NR2E3-RetCOR corepressor binding, primary screen, NR2E3 agonist project, biochemical, TR-FRET, GST-NR2E3, biotin-RetCOR. Photoreceptor-specific nuclear receptor (Homo sapiens), Q9Y5X4. 1536-well. inhibition of corepressor binding, % at 4.78 µM. 0.12% of 320,000 active. AID 2300, 2010;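 active means percent inhibition above the cutoff of mean plus 3 SD of all tested compounds, set per screening campaign, cut at about 20% in these data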;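 further: 0% = DMSO wells and 100% = biotin wells as full block of FRET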
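system = GST-tagged NR2E3 plus biotinylated RetCOR corepressor | input = 1.35 nM GST-NR2E3 | also added = 7 nM biotin-RetCOR | schedule = 5 h incubation at 4 °C | measured by = TR-FRET with europium anti-GST and streptavidin-D2, 340 nm excitation | read-out = percent loss of FRET ratio relative to control wells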
NR2E3 ag-2: NR2E3 agonists in two-hybrid cells, primary screen, cell-based, luminescence, CHO-S, Gal4-NCOR/VP16-NR2E3. Photoreceptor-specific nuclear receptor (Homo sapiens), Q9Y5X4. luciferase. inhibition of corepressor binding, % at 3.98 µM. 0.35% of 360,000 active;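 active means inhibition above the mean of all tested compounds plus 3 SD, cut at about 70% in these data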;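 further: 0% = DMSO with NR2E3 transfected cells and 100% = cells lacking NR2E3 construct; higher means lower luciferase signal from less NR2E3 corepressor binding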
PG9 Ab binder: binders of HIV-1 gp120 antibody PG9, primary screen, biochemical, TR-FRET. HIV-1 gp120 / PG9 antibody interaction. TR-FRET gp120-PG9 antibody binding. inhibition, % at 6.7 µM. 0.43% of 360,000 active; in the data active means inhibition above about 8.5%
Rev-erbA mod: modulators of Rev-erb alpha DNA binding, primary screen, biochemical, FITC-DNA, fluorescence polarization, uHTS; Nuclear receptor subfamily 1 group D member 1 (Homo sapiens), P20393; Rev-erbα–FITC-DNA binding, 90 min; activity, % at 10 µM; 0.79% of 370,000 active;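 active means activity above about 14%, limit read from the data; passing the limit was not always enough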;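 further: 0% = DMSO wells with 35 nM protein and 100% = DMSO wells with 750 nM protein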
Target sequence (P20393 whole entry, looked up): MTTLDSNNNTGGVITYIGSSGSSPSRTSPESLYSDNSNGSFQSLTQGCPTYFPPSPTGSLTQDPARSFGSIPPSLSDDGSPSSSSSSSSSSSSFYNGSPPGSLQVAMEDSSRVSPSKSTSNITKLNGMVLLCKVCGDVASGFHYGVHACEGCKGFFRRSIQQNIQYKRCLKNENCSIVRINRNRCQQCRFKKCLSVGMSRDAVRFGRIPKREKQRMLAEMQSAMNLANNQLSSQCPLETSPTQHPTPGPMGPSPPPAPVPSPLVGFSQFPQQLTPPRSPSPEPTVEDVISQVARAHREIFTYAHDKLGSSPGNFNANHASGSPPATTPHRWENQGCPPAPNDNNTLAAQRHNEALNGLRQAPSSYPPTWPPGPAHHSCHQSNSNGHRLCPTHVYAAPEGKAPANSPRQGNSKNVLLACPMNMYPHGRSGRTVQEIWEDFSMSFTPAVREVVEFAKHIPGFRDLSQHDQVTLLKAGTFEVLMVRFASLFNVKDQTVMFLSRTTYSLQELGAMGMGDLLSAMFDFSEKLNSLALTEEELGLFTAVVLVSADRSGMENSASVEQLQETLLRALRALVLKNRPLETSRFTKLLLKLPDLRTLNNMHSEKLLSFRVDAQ
Numbers without * were called inactive; x = not tested or not shown; ! = a repeat was not active. Hits are enriched below; roughly 1.4% of the tested compounds scored in any of these assays.

SMILES	NR2E3 ag-1	NR2E3 ag-2	PG9 Ab binder	Rev-erbA mod
CC(C)C[C@H]1COc2cc(Br)ccc2S(=O)(=O)N1Cc1cn(Cc2ccc(Br)cc2)nn1	x	x	x	4
Cc1cc2c(cc(C(=O)OC(C)C(=O)NCc3ccc(F)cc3)n2C)o1 (stereo unspecified)	x	4	1	6
CC(C)[C@H]1/C(=C/C2CC2)N2C(=O)C[C@@H](c3ccccc3)N=C2N1Cc1ccc2c(c1)OCO2	x	x	x	11
CC(C)(C)OC(=O)/C=C/[C@H](CCCCl)Sc1ccc(C(C)(C)C)cc1	x	x	x	-1
CCC[C@H]1[C@@H](NCc2ccccc2)CC[C@@]23CCCN2C(=O)CCC[C@@H]13	x	x	x	1
Cc1ccc(Nc2cc(C)nn2-c2nc(C)cc(=O)[nH]2)cc1	-5	109*	x	x
C/C(=N\NC(=S)NC1CCCCC1)c1ccc(O)cc1	3	0	-1	-1
O=C(Nc1ccccc1-c1nc2ccccc2s1)c1cccnc1Cl	2	-15	11*	24
COC(=O)c1cc(OC)c(OC)cc1NC(=S)Nc1cc(Cl)ccc1OC	3	-5	-3	3
Cc1cc(=O)n2[nH]c(=O)c(N=Nc3ccccc3)c2[nH]1	-5	-11	-12	8
O=[N+]([O-])c1ncccc1OCCOc1ccc(Cl)cc1Cl	x	x	x	-3
O=C(c1cccc(F)c1)N(Cc1ccccn1)CC1CCCO1 (stereo unspecified)	x	x	x	-8
O=[N+]([O-])c1cc([N+](=O)[O-])c2oc(-c3ccccc3)c(Br)c2c1O	x	100*	x	x
C[C@]12C=CC(=O)C=C1CCC1C2C(=O)C[C@@]2(C)C1CC[C@]2(O)C(=O)CO (stereo partly specified)	x	x	x	-2
CCCCC1=CC2=C(c3ccco3)C(=O)C(C)(OC(=O)c3ccc(OC)cc3)C(=O)C2=CN1CCOC (stereo unspecified)	0	1	1	-4
Cc1cc(NC(=O)CSc2[nH]c(=O)cc(C(F)(F)F)c2C#N)no1	1	7	-2	5
Cc1ccc(NC(=O)CSc2nnc(-c3cnccn3)n2-c2ccccc2)cc1	5	-4	16*	19
CC[C@@H]1/C=C(/C)C[C@H](C)C[C@H](OC)[C@H]2O[C@@](O)(C(=O)C(=O)N3CCCC[C@H]3C(=O)O[C@H](/C(C)=C/[C@@H]3CC[C@H](Cl)[C@H](OC)C3)[C@H](C)[C@@H](O)CC1=O)[C@H](C)C[C@@H]2OC	x	x	x	11
O=C(NCCNc1ccc(Cl)cc1[N+](=O)[O-])c1ccccc1F	0	-28	-3	10
CCC[C@H]1[C@@H](NC(=O)c2cccc(Cl)c2)CC[C@@]23CCCN2C(=O)CCC[C@@H]13	x	x	x	1
COc1ccc2oc(=O)c(-c3nc(C)cs3)cc2c1	3	-65	13*	2
CCOC(=O)c1ccc(NC(=O)c2n[nH]c(=O)c3ccccc23)cc1	6	-5	-2	21
Cc1cccc(Nc2nc(-c3c(C)nc4ccccn34)cs2)c1	0	78*	1	-6
CC1=C(C)/C(=N\OS(=O)(=O)c2ccccc2)C=CC1=O	0	74*	x	x
COC(=O)[C@]12CCCCC=C1N(Cc1ccc(OC)cc1)C(=O)[C@@H]2CC(=O)N1CCSCC1	x	x	x	0
SMILES	NR2E3 ag-1	NR2E3 ag-2	PG9 Ab binder	Rev-erbA mod
C=CCOc1cccc(C2C(C(=O)c3ccc(C)o3)=C(O)C(=O)N2Cc2ccncc2)c1 (stereo unspecified)	12	-16	11*	-3
CC(COc1ccccc1)NC(C)[C@H](O)c1ccc(O)cc1 (stereo partly specified)	x	x	x	4
CC(=O)N1CC(C)Sc2ccc(S(=O)(=O)NCc3ccc(F)cc3)cc21 (stereo unspecified)	3	27	1	0
COCC(=O)Nc1c(C(=O)Nc2ccccc2OC)oc2ccccc12	1	2	1	23
C=CCOc1cccc(C2/C(=C(\O)c3ccc4c(c3)OCCO4)C(=O)C(=O)N2Cc2cccnc2)c1 (stereo unspecified)	10	-8	14*	2
Cc1nc2ccccc2c2oc(C(=O)NCC3COc4ccccc4O3)cc12 (stereo unspecified)	1	79*	0	-1
CCN1CCN(Cc2ccc(NC(=O)c3ccc(C)c(NC(=O)c4cncc(-c5cccs5)c4)c3)cc2C(F)(F)F)CC1	x	82*	x	x
O=S(=O)(c1cccs1)N1CCN(CCOc2ccc(Cl)cc2)CC1	3	-3	-1	1
CC1(C)C2CCC1(C)C(O)C2 (stereo unspecified)	x	x	x	0
O=C(CCCCCn1c(=S)[nH]c2cc3c(cc2c1=O)OCO3)N1CCN(C(=O)c2ccco2)CC1	-93	-16	12*	-1
Cc1ccc(Cl)cc1NC1=C/C(=N\S(=O)(=O)c2cccs2)c2ccccc2C1=O	9	79*!	-2	3
Nc1ncnc2c1ncn2C1C=C(CO)C(O)C1O (stereo unspecified)	x	74*	x	x
O=[N+]([O-])c1cc(Cl)c2cccnc2c1O	0	102*	0	7
Cn1nc(C(F)(F)F)c(/C=N/OC(=O)c2ccccc2Cl)c1SCc1ccccc1Cl	-1	73*	0	3
COC(=O)c1nn(-c2cccc(C(F)(F)F)c2)c(=O)cc1Sc1ccccn1	1	-3	8.7*	-1
Oc1ccc(-c2n[nH]c(C(F)(F)F)c2-c2ccccc2)c(O)c1	1	76*	-1	3
Cc1ccc(NC2=C/C(=N\S(=O)(=O)c3cccs3)c3ccccc3C2=O)c(C)c1	7	108*	x	x
CC(=O)O[C@H]1CC2CCC3C(CC[C@@]4(C)C3C[C@H]([N+]3(C)CCCCC3)[C@@H]4OC(C)=O)[C@@]2(C)C[C@@H]1N1CCCCC1 (stereo partly specified)	x	x	x	-2
CC(=O)c1cccc(NS(=O)(=O)c2ccc(C(=O)Nc3ccccc3)cc2)c1	1	75*	-1	0
CN1c2ccccc2Sc2ccc(CC(=O)O)cc21	x	x	x	0
